Assay results: PMC11568772 (Drug Design, Development and Therapy, 2024)

Assays:
[1] = system: human cervical (Hela) carcinoma cell line; assay: MTT cytotoxicity, Hela; type: cell-based; conditions: 24 h, read-out: IC50 Hela
How it was run: (§1)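 Cells were grown in medium with 10% FBS, penicillin/streptomycin, 37°C, 5% CO2, then seeded at 1.0×10^4 cells/well and held 48 h. Test compound was added at 1.56, 3.125, 6.25, 12.5, 25, 50 and 100, for 24 h. MTT (5 mg/mL stock) was added for 4 h, formazan dissolved in DMSO and A570 read. Viability was taken relative to untreated wells. IC50 came from a Boltzmann sigmoidal fit, in triplicate, mean ± SD.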

[2] = system: WI-38 normal fibroblast cells; assay: MTT cytotoxicity towards normal human cells WI-38; type: cell-based; conditions: WI-38, 24 h, read-out: IC50 WI-38
[3] = system: hepatocellular (HePG2) carcinoma cell line; assay: MTT cytotoxicity, HePG-2; type: cell-based; conditions: Homo sapiens, HepG2, 24 h, read-out: IC50 HePG-2
[4] = system: colorectal (HCT116) carcinoma cell line; assay: MTT cytotoxicity, HCT-116; type: cell-based; conditions: Homo sapiens, HCT-116, 24 h, read-out: IC50 HCT-116
[5] = system: breast cancer (MCF-7) cell line; assay: MTT cytotoxicity, MCF-7; type: cell-based; conditions: Homo sapiens, MCF7, 24 h, read-out: IC50 MCF-7
How it was run: as §1

[6] = system: HCT-116, HePG-2, HeLa and MCF-7 cells; assay: MTT cytotoxicity summarised over the 4 cancer cell lines; type: cell-based; conditions: Homo sapiens, read-out: IC50 range of one compound over the cancer cell lines
How it was run: as §1

VEGFR-2 enzyme = VEGFR-2 enzyme (Homo sapiens, UniProt P35968); assay: VEGFR-2 kinase inhibitory assay; type: biochemical; conditions: for inhibition at 0.01 µM: read-out: % Inhibition 0.01 μM, VEGFR-2 enzyme, 0.01 μM; for inhibition at 0.1 µM: read-out: % Inhibition 0.1 μM, VEGFR-2 enzyme, 0.1 μM; for inhibition at 10 µM: read-out: % Inhibition 10 μM, VEGFR-2 enzyme, 10 μM
MCF-7 cells [7] = assay: Cell cycle analysis by PI staining and flow cytometry; type: cell-based, human; conditions: MCF-7, 24 h at IC50 of the compound
MCF-7 cells [8] = assay: Annexin V-FITC/PI apoptosis assay; type: cell-based, human; conditions: MCF-7, 24 hours of incubation
How it was run: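 MCF-7 cells were treated with test compound for 24 h, with DMSO as control. 1–5×10^5 cells were pelleted by centrifugation and resuspended in binding buffer. They were stained with Annexin V-FITC and PI for 5 min at room temperature in the dark, then analysed by flow cytometry. Quadrants: Q1 necrotic, Q2 late apoptotic, Q3 live, Q4 early apoptotic.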

[9] = system: prostate cancer PC3 cell line; conditions: read-out: IC50 PC3 cell line; cited from earlier work

Chain of VEGFR-2 enzyme (P35968 20-1356): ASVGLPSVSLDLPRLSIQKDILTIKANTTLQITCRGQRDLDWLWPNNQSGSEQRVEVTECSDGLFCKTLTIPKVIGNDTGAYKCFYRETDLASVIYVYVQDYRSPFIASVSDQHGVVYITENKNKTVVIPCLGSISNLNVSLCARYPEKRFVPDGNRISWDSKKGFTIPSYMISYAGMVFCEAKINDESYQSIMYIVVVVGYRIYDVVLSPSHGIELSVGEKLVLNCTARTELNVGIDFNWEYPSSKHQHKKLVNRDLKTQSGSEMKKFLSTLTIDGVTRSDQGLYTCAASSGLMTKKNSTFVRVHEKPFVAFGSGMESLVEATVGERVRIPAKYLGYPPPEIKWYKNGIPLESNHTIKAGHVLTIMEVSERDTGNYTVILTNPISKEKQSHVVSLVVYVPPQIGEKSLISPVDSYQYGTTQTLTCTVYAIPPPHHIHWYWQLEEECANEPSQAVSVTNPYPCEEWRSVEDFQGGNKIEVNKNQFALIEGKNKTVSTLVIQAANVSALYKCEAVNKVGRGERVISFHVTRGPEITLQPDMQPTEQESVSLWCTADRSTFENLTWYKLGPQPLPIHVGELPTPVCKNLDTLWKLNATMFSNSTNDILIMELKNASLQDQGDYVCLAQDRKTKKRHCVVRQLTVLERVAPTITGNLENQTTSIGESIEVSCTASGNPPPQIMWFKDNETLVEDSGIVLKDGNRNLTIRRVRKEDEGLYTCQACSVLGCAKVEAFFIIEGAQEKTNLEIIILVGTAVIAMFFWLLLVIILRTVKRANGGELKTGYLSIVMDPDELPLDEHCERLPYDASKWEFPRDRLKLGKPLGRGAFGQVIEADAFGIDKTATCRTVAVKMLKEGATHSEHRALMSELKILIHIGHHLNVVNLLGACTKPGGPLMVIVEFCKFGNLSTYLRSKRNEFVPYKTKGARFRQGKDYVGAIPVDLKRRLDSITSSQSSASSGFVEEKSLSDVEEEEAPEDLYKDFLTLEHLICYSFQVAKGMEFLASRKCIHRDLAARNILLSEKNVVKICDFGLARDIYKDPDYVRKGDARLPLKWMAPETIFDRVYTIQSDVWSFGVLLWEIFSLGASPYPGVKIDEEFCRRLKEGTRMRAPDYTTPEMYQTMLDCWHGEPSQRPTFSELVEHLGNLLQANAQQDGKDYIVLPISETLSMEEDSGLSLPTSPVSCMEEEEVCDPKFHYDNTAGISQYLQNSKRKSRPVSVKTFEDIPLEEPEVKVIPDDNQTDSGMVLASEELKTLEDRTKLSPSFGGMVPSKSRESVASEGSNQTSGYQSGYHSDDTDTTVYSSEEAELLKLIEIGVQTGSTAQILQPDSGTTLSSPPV

Row | SMILES | IC50 [1] [µM] | IC50 [2] [µM] | IC50 [3] [µM] | IC50 [4] [µM] | IC50 [5] [µM] | IC50 [6] [µM] | other results
1 | COc1ccc(NC(=O)NCCSc2nc3ccccc3c(=O)n2-c2ccccc2)cc1 [Compound 5a, 1-(4-Methoxyphenyl)-3-(2-((4-Oxo-3-Phenyl-3,4-Dihydroquinazolin-2-Yl)thio)ethyl)urea] | 83.4 ± 4.4 | 29.4 ± 2.1 | 81.3 ± 4.3 | 62.7 ± 3.6 | 79.5 ± 3.9 | 62.7 to 83.4 | 
2 | COc1ccc(NC(=O)NCCSc2nc3cc(Cl)ccc3c(=O)n2-c2ccccc2)cc1 [Compound 5j, 1-(2-((7-Chloro-4-Oxo-3-Phenyl-3,4-Dihydroquinazolin-2-Yl)thio)ethyl)-3-(4-Methoxyphenyl)urea] | 19.1 ± 1.4 | 38.5 ± 2.5 | 12.3 ± 1 | 9.51 ± 0.9 | 16 ± 1.3 | 9.51 to 16 | 
3 | O=C(NCCSc1nc2cc(Cl)ccc2c(=O)n1-c1ccccc1)Nc1ccc(Br)cc1 [Compound 5l, 1-(4-Bromophenyl)-3-(2-((7-Chloro-4-Oxo-3-Phenyl-3,4-Dihydroquinazolin-2-Yl)thio)ethyl)urea] | 49.4 ± 2.9 | > 100 | 44.7 ± 2.9 | 28.6 ± 2.3 | 37.2 ± 2.5 | 28.6 to 49.4 | 
4 | O=C(NCCSc1nc2ccccc2c(=O)n1-c1ccccc1)NCCc1ccccc1 [Compound 5h, 1-(2-((4-Oxo-3-Phenyl-3,4-Dihydroquinazolin-2-Yl)thio)ethyl)-3-Phenethylurea] | 11.6 ± 0.9 | 41.1 ± 2.6 | 6.74 ± 0.5 | 5.89 ± 0.3 | 13.9 ± 1.1 |  | IC50 (VEGFR-2 enzyme): 0.215 µM; % Inhibition 1 μM (VEGFR-2 enzyme; VEGFR-2 enzyme, 1 μM): 65.78%; % Inhibition 100 μM (VEGFR-2 enzyme; VEGFR-2 enzyme, 100 μM): 93.07%; inhibition at 0.01 µM (VEGFR-2 enzyme): 25.3%; inhibition at 0.1 µM (VEGFR-2 enzyme): 40.1%; inhibition at 10 µM (VEGFR-2 enzyme): 86.1%
5 | O=C(NCCSc1nc2cc(Cl)ccc2c(=O)n1-c1ccccc1)NCCc1ccc(Cl)cc1 [Compound 5r, 1-(2-((7-Chloro-4-Oxo-3-Phenyl-3,4-Dihydroquinazolin-2-Yl)thio)ethyl)-3-(4-Chlorophenethyl)urea] | 22.4 ± 1.7 | 74.2 ± 4.1 | 17.7 ± 1.4 | 13.2 ± 1.1 | 10.7 ± 0.9 | 10.7 to 22.4 | 
6 | O=C(NCCSc1nc2ccccc2c(=O)n1-c1ccccc1)NCc1ccccc1 [Compound 5e, 1-Benzyl-3-(2-((4-Oxo-3-Phenyl-3,4-Dihydroquinazolin-2-Yl)thio)ethyl)urea] | 75.3 ± 4.2 | > 100 | 65.7 ± 3.8 | 54.9 ± 3.3 | 72.8 ± 3.6 |  | 
7 | O=C(NCCSc1nc2cc(Cl)ccc2c(=O)n1-c1ccccc1)NCc1ccc(Cl)cc1 [Compound 5p, 1-(2-((7-Chloro-4-Oxo-3-Phenyl-3,4-Dihydroquinazolin-2-Yl)thio)ethyl)-3-(4-Chlorobenzyl)urea] | 14.3 ± 1.2 | 56.9 ± 3.3 | 9.72 ± 0.7 | 8.32 ± 0.7 | 7.99 ± 0.5 | 7.99 to 14.3 | Cell Cycle Distribution (%) G2-M (MCF-7 cells [7]; DMSO control 16.75): 7.82%; Cell Cycle Distribution (%) S (MCF-7 cells [7]; DMSO control 29.16): 35.02%; Cell Cycle Distribution (%) G0-G1 (MCF-7 cells [7]; DMSO control 54.09): 57.16%; necrosis (Q1) (MCF-7 cells [8]): 4.23%; late apoptosis (Q2) (MCF-7 cells [8]; control 0.27%): 12.51%; early apoptosis (Q4) (MCF-7 cells [8]; control 0.61%): 26.11%; total apoptosis (MCF-7 cells [8]; control 2.29%): 42.85%; IC50 (VEGFR-2 enzyme): 0.117 µM; inhibition at 0.01 µM (VEGFR-2 enzyme): 31.4%; inhibition at 0.1 µM (VEGFR-2 enzyme): 44.4%; inhibition at 1 µM (VEGFR-2 enzyme; read-out: % Inhibition 1 μM, VEGFR-2 enzyme, 1 μM): 70.5%; inhibition at 10 µM (VEGFR-2 enzyme): 88.3%; inhibition at 100 µM (VEGFR-2 enzyme; read-out: % Inhibition 100 μM, VEGFR-2 enzyme, 100 μM): 93.5%
8 | O=C(NCCSc1nc2cc(Cl)ccc2c(=O)n1-c1ccccc1)NCc1ccccc1 [Compound 5n, 1-Benzyl-3-(2-((7-Chloro-4-Oxo-3-Phenyl-3,4-Dihydroquinazolin-2-Yl)thio)ethyl)urea] | 61.5 ± 3.7 | 73.6 ± 3.9 | 52.4 ± 3.4 | 44.2 ± 2.8 | 48.7 ± 3 |  | 
9 | O=C(NCCSc1nc2ccccc2c(=O)n1-c1ccccc1)Nc1ccc(Cl)cc1 [Compound 5b, 1-(4-Chlorophenyl)-3-(2-((4-Oxo-3-Phenyl-3,4-Dihydroquinazolin-2-Yl)thio)ethyl)urea] | > 100 | 64.3 ± 3.7 | 88.5 ± 4.8 | 77.3 ± 4.2 | 92.2 ± 4.7 | 77.3 to 100 | 
10 | CNC(=O)c1cc(Oc2ccc(NC(=O)Nc3ccc(Cl)c(C(F)(F)F)c3)cc2)ccn1 [SOR, Sorafenib, reference compound] |  |  |  |  | 4.17 ± 0.2 |  | IC50 [9]: 17.3 µM
11 | O=C(NCCSc1nc2ccccc2c(=O)n1-c1ccccc1)NCc1ccc(Cl)cc1 [Compound 5g, 1-(4-Chlorobenzyl)-3-(2-((4-Oxo-3-Phenyl-3,4-Dihydroquinazolin-2-Yl)thio)ethyl)urea] | 53.7 ± 3.1 | 86 ± 4.8 | 47.2 ± 3.1 | 35.3 ± 2.6 | 39.6 ± 2.6 | 35.3 to 53.7 | 
